From ChEMBL document CHEMBL2331437, “Meroterpenoid pigments from the basidiomycete Albatrellus ovinus” (J Nat Prod, 2013)

Columns and labels:
Type in all cases: functional, cell-based
MCF7 = assay: Cytotoxicity against human MCF7 cells after 48 hrs by MTT assay; settings: MCF7, 48 h
Outline: (§1)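 Cells grown in RPMI-1640 or DMEM with 10% FBS, 37 °C, 5% CO2. Seeded at 1 × 10^5 cells/mL; adherent lines allowed 12 h to attach, suspension cells seeded just before dosing. Compounds at various concentrations in triplicate, 48 h. MTT (100 μg per well) 4 h at 37 °C, SDS lysis, OD 595 nm; IC50 by Reed and Muench method.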

HL-60 = assay: Cytotoxicity against human HL60 cells after 48 hrs by MTT assay; settings: HL-60, 48 h; outline: as §1
A549 = assay: Cytotoxicity against human A549 cells after 48 hrs by MTT assay; settings: A549, 48 h; outline: as §1
[1] = Cytotoxicity against human […] cells after 48 hrs by MTT assay; outline: as §1

Structure (SMILES)	IC50 (MCF7)	IC50 (HL-60)	IC50 (A549)	IC50 [1]
CC(C)=CCC/C(C)=C/CC[C@]1(C)C=Cc2c(C)cc(O)cc2O1 [ALBATRELIN C]	> 40 µM	> 40 µM	> 40 µM	> 40 µM
CC(C)=CCC/C(C)=C/CC/C(C)=C/CC1=C(O)C(=O)C(C)=C(c2c(O)cc(O)c(C/C=C(\C)CC/C=C(\C)CCC=C(C)C)c2C)C1=O [ALBATRELIN E]	> 40 µM	> 40 µM	> 40 µM	> 40 µM
COC(=O)c1c(O)cc(O)c(C/C=C(\C)CC/C=C(\C)CCC=C(C)C)c1C [ALBATRELIN A]	> 40 µM	> 40 µM	> 40 µM	> 40 µM
COc1cc(C)c(O)c2c1C=C[C@@](C)(CC/C=C(\C)CCC=C(C)C)O2 [ALBATRELIN B]	> 40 µM	> 40 µM	> 40 µM	> 40 µM
CC(C)=CCC/C(C)=C/CC[C@]1(C)C=Cc2c(O)cc(C)cc2O1 [CONFLUENTIN]	23 µM	15.1 µM	18.5 µM	17.1 µM
CC(C)=CCC/C(C)=C/CC/C(C)=C/CC12C(=O)C=C(C)C(=O)C1(O)Oc1c3c(c(O)c(C)c12)O[C@](C)(CC/C=C(\C)CCC=C(C)C)C=C3 (stereo partly drawn) [ALBATRELIN F]	> 40 µM	> 40 µM	> 40 µM	> 40 µM
CC(C)=CCC/C(C)=C/CC/C(C)=C/Cc1c(O)cc(C)c2c1oc1c3c(c(O)c(C)c12)O[C@](C)(CC/C=C(\C)CCC=C(C)C)C=C3 [ALBATRELIN D]	> 40 µM	> 40 µM	> 40 µM	> 40 µM
